Experimental data: PubChem BioAssay AID1526 (The Scripps Research Institute Molecular Screening Center, 2009)
The other results are listed elsewhere or left out. Active and inactive are the calls of the source.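 Rule for the calls: active = activation above a set limit derived from the earlier primary screen (cut at about 12% in these data); inactive = the rest.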

These compounds were tested against Mucolipin-3 (Homo sapiens) (UniProt Q8TDD5) (assay: activators of mucolipin-3 cation channel – cell-based, HEK293 TRPML3-YFP, Fluo-8 calcium, triplicate, confirmation (AID 1526)). Conditions: Fluo-8 calcium fluorescence, at 3 µM, hits give high values, 100% set by carbachol, 0% by DMSO.
Chain of Mucolipin-3 (Homo sapiens) (Q8TDD5 whole entry, looked up): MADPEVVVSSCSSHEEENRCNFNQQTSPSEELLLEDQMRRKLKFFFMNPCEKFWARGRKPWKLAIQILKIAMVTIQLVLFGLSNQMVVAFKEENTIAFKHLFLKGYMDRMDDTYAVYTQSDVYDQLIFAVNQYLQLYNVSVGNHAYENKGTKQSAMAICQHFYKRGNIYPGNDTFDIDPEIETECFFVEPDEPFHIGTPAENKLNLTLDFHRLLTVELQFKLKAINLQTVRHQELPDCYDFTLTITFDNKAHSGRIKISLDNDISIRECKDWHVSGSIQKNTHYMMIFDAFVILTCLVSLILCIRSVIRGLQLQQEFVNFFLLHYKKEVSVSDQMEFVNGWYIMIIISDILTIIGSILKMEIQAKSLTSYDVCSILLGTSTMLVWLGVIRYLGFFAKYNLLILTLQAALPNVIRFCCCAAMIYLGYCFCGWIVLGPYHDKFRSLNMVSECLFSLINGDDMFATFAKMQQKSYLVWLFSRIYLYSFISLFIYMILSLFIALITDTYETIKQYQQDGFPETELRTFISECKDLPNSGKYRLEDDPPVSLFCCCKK
In short: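 system = human TRPML3-YFP channel stably expressed in HEK293 cells | dosing = one 3 µM nominal concentration | schedule = dye loading 1 h, 37 °C, 125 s read | technique = Fluo-8 calcium dye fluorescence | read-out = percent activation from max/basal signal ratio | benchmarks = high carbachol 87 µM, low DMSO | repeats = three replicate wells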
O=C(CC(O)(C(F)(F)F)C(F)(F)F)Nc1ccc(Cl)c(Cl)c1 was tested, and the activation was 13.9% (active).
For CCOc1ccc(S(=O)(=O)N2CCCCCC2)c2ccccc12, the activation was 129% (active).
With Cc1cccc(C)c1N1CCN(S(=O)(=O)N2CCCCC2)CC1 the activation was 79.3% (active).
For COc1ccc(S(=O)(=O)N2CCCC2)c(C)c1C, the activation was 13.6% (active).
In the case of COc1ccc(Cl)cc1N(CC(=O)N1CCCCC1)S(C)(=O)=O, the activation is reported as 71.9% (active).
In the case of CCN(CC)S(=O)(=O)c1ccc2c3c(cccc13)C(=O)S2, the activation is reported as 10.5% (inactive).
For CC1=CC(C)(C)N(C(=O)CSc2nnc(-c3ccccc3)o2)c2ccc(C)cc21, the activation was 48.3% (active).
For c1ccc2c(C[n+]3csc4ccccc43)cccc2c1, the activation was 58% (active).
CC1CCCC(C)N1C(=O)CN1CCN(c2nc(-c3ccc(F)cc3)cs2)CC1 (stereo not drawn) was tested, and the activation was 20.4% (active).
In the case of CC1(C)CCCC2=C1CC1C(=O)N(c3ccccc3)C(=O)C1C2 (stereo not drawn), the activation is reported as 14.2% (active).
In the case of COc1ccc(-c2noc(CN(C)S(=O)(=O)c3ccc(C)cc3)n2)cc1, the activation is reported as 111% (active).
O=S(=O)(Nc1ccccc1N1CCOCC1)c1ccc(Cl)s1 was tested, and the activation was 63% (active).
In the case of CCN(CC)C(=O)CC1(c2ccccc2OC)CCOC(C(C)C)C1 (stereo not drawn), the activation is reported as 14.7% (active).
For COc1ccc(N(CCC#N)S(=O)(=O)c2ccc(Cl)cc2)cc1, the activation was 9.45% (inactive).
With COc1cc(/C=C(\C#N)c2nc3c(s2)CC(C)CC3)ccc1O (stereo not drawn) the activation was 6.5% (inactive).
In the case of CCOC(=O)C1=C(NC(=S)NC(=O)c2ccccc2)c2ccccc2CC1(C)C, the activation is reported as 43.6% (active).
C=C(C)Cn1c(C)cc(C)c(S(=O)(=O)c2ccccc2C)c1=O was tested, and the activation was 27.8% (active).
With COc1ccccc1N(CC(=O)N1CCCCC1)S(=O)(=O)c1ccccc1 the activation was 169% (active).
